# Data taken from PubChem BioAssay AID1381 (University of Pittsburgh Molecular Library Screening Center, 2008).
# Hit rate of the full screen: of about 220,000 compounds, about 1,000 (0.45%) were called active.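 How the source made its calls: active means plate z-score of nuclear minus cytoplasmic receptor signal below a set negative limit, without overly bright fluorescence or cell loss (cut at about -3.5 in these data, passing the limit was not always enough); inactive means the rest, inconclusive results apart.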 This excerpt belongs to a sample that is enriched for actives.
# Test: inhibitors of GR-EGFP nuclear translocation, primary screen, dynein cargo transport inhibitor project, imaging, high-content, 3617.4 mouse cells (AID 1381)
# Conditions: stimulated with dexamethasone, 1 µM
# Outline: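 Also added – dexamethasone, 1.0 µM final · Buffer or medium – tet-free, stripped-serum medium · Schedule – induction 48 h, compound 1 h, agonist 30 min · Detection – formaldehyde fixation, Hoechst nuclear stain, 10x automated fluorescence imaging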
# [1] = measured here: cell count per field, at 20 µM
# [2] = measured here: cytoplasmic GR-EGFP intensity, at 20 µM, stronger effect = higher value
# [3] = measured here: nuclear GR-EGFP intensity, at 20 µM, stronger effect = lower value
# [4] = measured here: cell count per field, at 50 µM
# [5] = measured here: cytoplasmic GR-EGFP intensity, at 50 µM, stronger effect = higher value
# [6] = measured here: nuclear GR-EGFP intensity, at 50 µM, stronger effect = lower value
SMILES,"z-score (at 20 µM, stronger effect = lower value)",z-score [1],z-score [2],z-score [3],"z-score (at 50 µM, stronger effect = lower value)",z-score [4],z-score [5],z-score [6]
Cc1c(C(=O)O)cccc1-n1c(C)cc(/C=C2\C(=O)NC(=O)N(c3ccc4c(c3)OCO4)C2=O)c1C,-0.66 (inactive),0.519,-0.101,-0.113,,,,
COc1ccc(NC(=O)c2cn(CCC#N)nc2-c2ccc([N+](=O)[O-])cc2)cc1,-0.74 (inactive),0.149,-0.33,-0.871,,,,
Cc1cccc(N2C(=O)NC(=O)/C(=C\c3cnn(-c4ccccc4)c3)C2=O)c1,0.124 (inactive),-0.649,-0.166,0.444,,,,
c1cc2c(cc1CCNC1CCCCCC1)OCO2,,,,,1.01 (inactive),0.684,-0.246,0.379
O=C1NC(=O)N(c2ccccc2)C(=O)/C1=C/c1ccc([N+](=O)[O-])s1,-5.82 (active),0.268,2.42,-2.58,,,,
Cc1ccccc1N1C(=O)NC(=O)/C(=C\c2cc(C)n(C)c2C)C1=O,-0.127 (inactive),0.901,-0.306,-0.135,,,,
CCCC[N+]1(C)C2CC(OC(=O)C(CO)c3ccccc3)CC1C1OC12 (stereo not given),-0.526 (inactive),0.258,-0.759,0.0484,,,,
CC(c1ccccc1)(c1ccccc1)c1ccncc1,-0.152 (inactive),-0.267,-0.379,-0.628,,,,
COc1cccc(N2C(=O)NC(=O)/C(=C\c3ccc([N+](=O)[O-])s3)C2=O)c1,-6.53 (active),-0.425,2.64,-2.61,,,,
Cc1cc(C=C2C(=O)NC(=O)NC2=O)c(C)n1-c1ccncc1,1.16 (inactive),-1.04,-0.229,0.621,,,,
OC1/C(=C/c2ccc(C(F)(F)F)cc2)N2CCC1CC2 (stereo not given),-1.47 (inactive),0.879,-0.265,-0.69,,,,
CN(C)CC1Oc2ccccc2OC1(O)c1ccccc1 (stereo not given),-6.23 (active),1.09,1.79,-2.55,,,,
O=C1NC(=O)N(c2ccc(F)cc2)C(=O)/C1=C/c1ccc2c(c1)CCCN2Cc1ccccc1,-0.735 (inactive),-0.42,4.11,0.344,,,,
CCN(CC)C(=O)c1ccc(NC(=O)c2cc(-n3cnnc3)ccc2Cl)cc1,,,,,1.07 (inactive),-0.204,-0.239,0.487
CCC(C)n1c(O)c(/C=N/Nc2nc3c(c(=O)n(C)c(=O)n3C)n2C)c(=O)[nH]c1=S (stereo not given),-0.95 (inactive),0.937,-0.21,-0.129,,,,
